Source: ChEMBL document CHEMBL4732044, “Discovery of a promising agent IQZ23 for the treatment of obesity and related metabolic disorders” (Eur J Med Chem, 2020)
Converted amounts (≈) assume the structure as drawn. The source made the active and inactive calls. No cut-off for these calls is given here.

Experiments:
3T3-L1 [1] = experiment: Activation of AMPK pathway in mouse 3T3-L1 cells assessed as increase in number of mitochondria copy at 2 uM after 24 hrs by mito-tracker staining based Confocal microscopic method; conditions: filed as activator
Procedure, shortened: (§1)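 3T3-L1 cells grown in DMEM with 10% FBS at 37 °C and 5% CO2. After treatment, cells were stained for 30 min at 37 °C in the dark with 1 µM Mito-Tracker plus Hoechst 33342 (1:1000) and imaged by confocal microscopy (excitation 633 and 405 nm). Mitochondrial copy number was also taken as the mtDNA/nDNA ratio by PCR (cytochrome C versus 18S rRNA).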

3T3-L1 [2] = experiment: Activation of AMPK pathway in mouse 3T3-L1 cells assessed as increase in number of mitochondria copy at 2 uM after 24 hrs in presence of compound C by mito-tracker staining based Confocal microscopic method; procedure, shortened: as §1
3T3-L1 [3] = experiment: Lipid lowering activity in mouse 3T3-L1 cells assessed as reduction in adipogenic cocktail-induced triglyceride levels incubated for 6 days by GPO-POD assay; type: functional, cell-based; conditions: for Activity: dose 1-5 µM, time 6.0 day; for EC50: 3T3-L1, 144 h
Procedure, shortened: (§2)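 Confluent 3T3-L1 cells were treated from day 0 in cocktail (IBMX, dexamethasone, insulin) for 3 days, then re-dosed in insulin medium for 3 more days. For dose–response, concentrations were 0–10 µM (0.01, 0.1, 0.3, 1, 3, 10). On day 6, cells were lysed in 0.2% Triton X-100 and TG was measured by GPO-POD and normalized to BCA protein as % of control. EC50 was fitted from the dose–response. N = 4.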

3T3-L1 [4] = experiment: Lipid lowering activity in mouse 3T3-L1 cells assessed as reduction in adipogenic cocktail-induced triglyceride levels at 1 to 5 uM incubated for 6 days by GPO-POD assay relative to control; type: functional; conditions: dose 1-5 µM, time 6.0 day; procedure, shortened: as §2
3T3-L1 [5] = experiment: Inhibition of mouse 3T3-L1 cells adipocyte differentiation assessed as reduction in adipogenic cocktail-induced C/EBPdelta mRNA expression after 24 hrs by RT-qPCR analysis; type: functional, cell-based; conditions: dose 0.01-1 µM
Procedure, shortened: (§3)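 Confluent 3T3-L1 preadipocytes received differentiation cocktail (0.5 mM IBMX, 100 ng/mL dexamethasone, 2 µg/mL insulin) with compound (0.01–1 µM; metformin 1 mM) for 24 h. mRNA was measured by SYBR Green RT-qPCR (30 cycles), normalized to β-actin, with the differentiated control set to 1. N = 4 independent experiments.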

[6] = Half life in Sprague-Dawley rat liver microsomes assessed as rate constant […] up to 60 mins in presence of NADPH by LC-MS/MS analysis; type: ADME, Microsome
3T3-L1 [7] = experiment: Inhibition of mouse 3T3-L1 cells adipocyte differentiation assessed as reduction in adipogenic cocktail-induced C/EBPalpha mRNA expression after 24 hrs by RT-qPCR analysis; type: functional, cell-based; conditions: dose 0.01-1 µM; procedure, shortened: as §3
3T3-L1 [8] = experiment: Inhibition of mouse 3T3-L1 cells adipocyte differentiation assessed as reduction in adipogenic cocktail-induced PPARgamma mRNA expression after 24 hrs by RT-qPCR analysis; type: functional, cell-based; conditions: dose 0.01-1 µM; procedure, shortened: as §3
[9] = Aqueous solubility in PBS buffer at pH 7.4 after 24 hrs; type: physicochemical
[10] = Stability in Sprague-Dawley rat liver microsomes assessed as remaining compound […] up to 60 mins in presence of NADPH by LC-MS/MS analysis; type: ADME, Microsome; conditions: read-out: Stabilty
3T3-L1 [11] = experiment: Lipid lowering activity in mouse 3T3-L1 cells assessed as reduction in adipogenic cocktail-induced triglyceride levels at 1 uM incubated for 6 days by GPO-POD assay relative to control; type: functional; set-up: scale not given: the % may be the effect or the level left; conditions: time 6 day; procedure, shortened: as §2
[12] = Intrinsic clearance in Sprague-Dawley rat liver microsomes assessed as rate constant […] up to 60 mins in presence of NADPH by LC-MS/MS analysis; type: ADME, Microsome; conditions: read-out: CLH
3T3-L1 [13] = experiment: Lipid lowering activity in mouse 3T3-L1 cells assessed as reduction in adipogenic cocktail-induced triglyceride levels at 1 uM incubated for 6 days by Oil-red O staining based assay; type: functional, cell-based; conditions: time 6.0 day
Procedure, shortened: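 Differentiating 3T3-L1 cells were treated at 1 µM for 6 days, then washed with PBS and fixed in 4% formaldehyde for 1 h. Cells were stained with 0.3% Oil Red O for 30 min at room temperature in the dark and imaged at ×200.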

[14] = Stability in Sprague-Dawley rat liver microsomes assessed as rate constant […] up to 60 mins in presence of NADPH by LC-MS/MS analysis; type: ADME, Microsome
3T3-L1 [15] = experiment: Activation of AMPK pathway in adipogenic cocktail-induced mouse 3T3-L1 cells assessed as increase in phosphorylation AMPKalpha at Thr172 residue at 0.01 to 1 uM after 24 hrs by Western blot analysis; type: cell-based; conditions: filed as activator, dose 0.01-1 µM
Procedure, shortened: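 Confluent 3T3-L1 pre-adipocytes exposed to adipogenic cocktail for 24 h with or without compound (0, 0.01, 0.1, 1 µM); DMSO vehicle. Lysates analysed by SDS-PAGE/Western blot for pAMPKα (Thr-172), normalized to actin, Ctrl set as 1. N = 4 independent experiments.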

3T3-L1 [16] = experiment: Cytotoxicity against mouse 3T3-L1 cells assessed as change in LDH releasing level at 5 uM after 6 days by LDH releasing assay; type: cell-based; conditions: 3t3-l1, 144 h, time 6 day
Procedure, shortened: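 Differentiating 3T3-L1 cells were treated at 5 µM for 6 days. Plates were centrifuged and LDH activity in the supernatant was read at 490 nm. Release was expressed as fold = (treated − blank)/(control − blank), with untreated cells as blank and vehicle-differentiated control set to 1.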

3T3-L1 [17] = experiment: Inhibition of mouse 3T3-L1 cells adipocyte differentiation assessed as reduction in adipogenic cocktail-induced C/EBPbeta mRNA expression after 24 hrs by RT-qPCR analysis; type: functional, cell-based; conditions: dose 0.01-1 µM; procedure, shortened: as §3
3T3-L1 [18] = experiment: Lipid lowering activity in mouse 3T3-L1 cells assessed as adipogenic cocktail-induced triglyceride levels at 1 uM incubated for 6 days by GPO-POD assay relative to control; type: functional; conditions: time 6 day; procedure, shortened: as §2

Compound | Activity (3T3-L1 [3]) | Activity (3T3-L1 [4]) | also measured
NC(=O)c1ncn([C@@H]2O[C@H](CO)[C@@H](O)[C@H]2O)c1N |  |  | Activity (3T3-L1 [1]): Active; Activity (3T3-L1 [2]): inactive
CCN(CC)CCCCNc1nc(-c2[nH]c3ccccc3c2C=O)nc2ccccc12 | Dose-dependent effect |  | 
Cc1c(-c2nc(NCCCN(C)C)c3ccccc3n2)[nH]c2ccccc12 | Dose-dependent effect | Active | 
Cc1c(-c2nc(NCCCCN3CCCC3)c3ccccc3n2)sc2ccccc12 | Dose-dependent effect | Active | 
COc1ccc2[nH]c(-c3nc(NCCN4CCCC4)c4ccccc4n3)c(C=O)c2c1 | Dose-dependent effect |  | inhibition (3T3-L1 [5]): Dose-dependent effect; EC50 (3T3-L1 [3]): 310 nM; half-life [6]: 1.75 h; inhibition (3T3-L1 [7]): Dose-dependent effect; inhibition (3T3-L1 [8]): Dose-dependent effect; solubility at 24 h [9]: 56.4 µg/mL (≈ 136 µM); remaining at 1 h [10]: 66.6%; Activity (3T3-L1 [11]): >=50%; microsomal CLint [12]: 6.6 µL/min/mg; Activity (3T3-L1 [13]): Active; k el at 1 h [14]: 0.00011 s⁻¹; Activity (3T3-L1 [15]): Active; Activity (3T3-L1 [16]): Non-Toxic; inhibition (3T3-L1 [17]): Dose-dependent effect
CN(C)CCNc1nc(-c2oc3ccccc3c2C=O)nc2ccccc12 | Dose-dependent effect |  | 
Cc1c(-c2nc(NCCCN3CCCC3)c3ccccc3n2)[nH]c2ccccc12 | Dose-dependent effect | Active | 
Cc1c(-c2nc(NCCCN(C)C)c3ccccc3n2)sc2ccccc12 | Dose-dependent effect | Active | 
CN(C)CCCNc1nc(-c2c(C=O)c3ccccc3n2C)nc2ccccc12 | Dose-dependent effect |  | Activity (3T3-L1 [18]): 70.4%
CN(C)CCOc1nc(-c2[nH]c3ccccc3c2C=O)nc2ccccc12 | Dose-dependent effect |  | 
CN(C)CCCNc1nc(-c2oc3ccccc3c2C=O)nc2ccccc12 | Dose-dependent effect |  | 
Cc1c(-c2nc(NCCCN3CCCC3)c3ccccc3n2)sc2ccccc12 | Dose-dependent effect | Active | 
Cc1c(-c2nc(NCCCCN(C)C)c3ccccc3n2)[nH]c2ccccc12 | Dose-dependent effect | Active | 
O=Cc1c(-c2nc(NCCCCN3CCCC3)c3ccccc3n2)[nH]c2ccccc12 | Dose-dependent effect |  | inhibition (3T3-L1 [5]): Dose-dependent effect; EC50 (3T3-L1 [3]): 510 nM; half-life [6]: 4.13 h; inhibition (3T3-L1 [7]): Dose-dependent effect; inhibition (3T3-L1 [8]): Dose-dependent effect; solubility at 24 h [9]: 15.1 µg/mL (≈ 36.5 µM); remaining at 1 h [10]: 83.9%; Activity (3T3-L1 [11]): >=50%; microsomal CLint [12]: 2.8 µL/min/mg; Activity (3T3-L1 [13]): Active; k el at 1 h [14]: 4.67e-05 s⁻¹; Activity (3T3-L1 [15]): Active; Activity (3T3-L1 [16]): Non-Toxic; inhibition (3T3-L1 [17]): Dose-dependent effect
Cc1c(-c2nc(NCCN(C)C)c3ccccc3n2)[nH]c2ccccc12 | Dose-dependent effect | Active | 
CN(C)CCCOc1nc(-c2[nH]c3ccccc3c2C=O)nc2ccccc12 | Dose-dependent effect |  | 
O=Cc1c(-c2nc(OCCCN3CCCC3)c3ccccc3n2)[nH]c2ccccc12 | Dose-dependent effect |  | 
CN(C)CCSc1nc(-c2[nH]c3ccccc3c2C=O)nc2ccccc12 | Dose-dependent effect |  | 
COc1ccc2[nH]c(-c3nc(NCCCN4CCCC4)c4ccccc4n3)c(C=O)c2c1 | Dose-dependent effect |  | 
Cc1c(-c2nc(NCCN3CCCC3)c3ccccc3n2)sc2ccccc12 | Dose-dependent effect | Active | 

Compound | Activity (3T3-L1 [3]) | Activity (3T3-L1 [4]) | also measured
CCN(CC)CCCCNc1nc(-c2[nH]c3ccc(OC)cc3c2C=O)nc2ccccc12 | Dose-dependent effect |  | inhibition (3T3-L1 [5]): Dose-dependent effect; EC50 (3T3-L1 [3]): 920 nM; half-life [6]: 4.28 h; inhibition (3T3-L1 [7]): Dose-dependent effect; inhibition (3T3-L1 [8]): Dose-dependent effect; solubility at 24 h [9]: 65.9 µg/mL (≈ 148 µM); remaining at 1 h [10]: 84%; Activity (3T3-L1 [11]): >=50%; microsomal CLint [12]: 2.7 µL/min/mg; Activity (3T3-L1 [13]): Active; k el at 1 h [14]: 4.5e-05 s⁻¹; Activity (3T3-L1 [15]): Active; Activity (3T3-L1 [16]): Non-Toxic; inhibition (3T3-L1 [17]): Dose-dependent effect
O=Cc1c(-c2nc(NCCCN3CCCC3)c3ccccc3n2)[nH]c2ccccc12 | Dose-dependent effect |  | Activity (3T3-L1 [18]): 34.9%
CCN(CC)CCCCNc1nc(-c2[nH]c3ccccc3c2C)nc2ccccc12 | Dose-dependent effect | Active | 
Cc1c(-c2nc(OCCN(C)C)c3ccccc3n2)oc2ccccc12 | Dose-dependent effect | Active | 
Cc1c(-c2nc(NCCN(C)C)c3ccccc3n2)sc2ccccc12 | Dose-dependent effect | Active | 
Cc1c(-c2nc(OCCCN(C)C)c3ccccc3n2)oc2ccccc12 | Dose-dependent effect | Active | 
O=Cc1c(-c2nc(NCCCN3CCCC3)c3ccccc3n2)oc2ccccc12 | Dose-dependent effect |  | Activity (3T3-L1 [18]): 88.7%
CN(C)CCCNc1nc(-c2c(C=O)c3ccccc3n2Cc2ccccc2)nc2ccccc12 | Dose-dependent effect |  | Activity (3T3-L1 [18]): 57.1%
O=Cc1c(-c2nc(OCCN3CCCC3)c3ccccc3n2)[nH]c2ccccc12 | Dose-dependent effect |  | 
CCN(CC)CCNc1nc(-c2[nH]c3ccccc3c2C)nc2ccccc12 | Dose-dependent effect | Active | 
CN(C)CCCCNc1nc(-c2oc3ccccc3c2C=O)nc2ccccc12 | Dose-dependent effect |  | 
COc1ccc2[nH]c(-c3nc(NCCN(C)C)c4ccccc4n3)c(C=O)c2c1 | Dose-dependent effect |  | 
Cc1c(-c2nc(OCCCN3CCCC3)c3ccccc3n2)oc2ccccc12 | Dose-dependent effect | Active | 
O=Cc1c(-c2nc(NCCN3CCCC3)c3ccccc3n2)oc2ccccc12 | Dose-dependent effect |  | 
CN(C)CCCCOc1nc(-c2[nH]c3ccccc3c2C=O)nc2ccccc12 | Dose-dependent effect |  | 
Cc1c(-c2nc(OCCCCN(C)C)c3ccccc3n2)oc2ccccc12 | Dose-dependent effect | Active | 
COc1ccc2[nH]c(-c3nc(NCCCN(C)C)c4ccccc4n3)c(C=O)c2c1 | Dose-dependent effect |  | 
Cc1c(-c2nc(OCCN3CCCC3)c3ccccc3n2)oc2ccccc12 | Dose-dependent effect | Active | 
Cc1c(-c2nc(NCCN3CCCC3)c3ccccc3n2)[nH]c2ccccc12 | Dose-dependent effect | Active | 
CCN(CC)CCSc1nc(-c2[nH]c3ccccc3c2C=O)nc2ccccc12 | Dose-dependent effect |  | 
